# Measured values from PubChem BioAssay.
# Active and inactive are the calls of the source.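 Rule for the calls, unless noted: active = GFP response above 150% of the DMSO level; inconclusive = fewer than 70 events counted for a yeast strain; inactive = the rest.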
# Key:
# [1] = hit retest on RPL19A-GFP reporter strain – cell-based, S. cerevisiae, flow cytometry, cherry picks, mother/daughter gates, confirmation (AID 2270;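 active = GFP response below 50% of the DMSO control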); settings: 3 h, at 10 µM, stronger effect = lower value, 100 = same GFP as DMSO wells
# [2] = yeast TOR pathway reporter LAP4-GFP change – cell-based, cherry picks, flow cytometry, mother/daughter gates, confirmation (AID 2271;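 active = GFP response above 150% of the DMSO control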;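 note: ratio of sample to DMSO plate mean so 100% equals DMSO level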); settings: S. cerevisiae LAP4-GFP strain, 3 h, at 10 µM, stronger effect = higher value, 100 means same as DMSO control
# How it was run: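 Material: Alexa 633-stained baker's yeast GFP-fusion strain; Compound dosing: single test-compound dose, 10 µM final; Incubation: 30 °C, 3 h compound incubation, rotating; Detection: HT flow cytometry, GFP fluorescence channel; Control set: positive rapamycin (400 ng/mL), negative DMSO.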
# [3] = TOR pathway reporter MEP2-GFP, retest of hits – S. cerevisiae, flow cytometry GFP, cherry picks, confirmation (AID 2272;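 active = GFP response above 150% of the DMSO control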;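 note: ratio of well signal to plate DMSO mean so 100% equals DMSO level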); settings: S. cerevisiae MEP2-GFP strain, 3 h, at 10 µM, stronger effect = higher value
# [4] = yeast AGP1-GFP fluorescence change, single-dose – cell-based, flow cytometry, S. cerevisiae, cherry picks, confirmation (AID 2273);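 note: median GFP channel fluorescence over the whole cell population gate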; settings: S. cerevisiae AGP1-GFP strain, 3 h, at 10 µM
# [5] = TOR pathway CIT2 reporter hit retest – S. cerevisiae, GFP fusion, cherry picks, mother/daughter gates, confirmation (AID 2274); settings: S. cerevisiae CIT2-GFP strain, flow cytometry, 3 h, at 10 µM, stronger effect = higher value
# [6] = measured here: daughter cell gate
# [7] = measured here: mother cell gate
# [8] = measured here: daughter cell gate response
# [9] = measured here: mother cell gate response
SMILES,GFP response vs DMSO [1],"GFP response vs DMSO [1, 6]","GFP response vs DMSO [1, 7]",GFP response relative to DMSO [2],"GFP response relative to DMSO [2, 8]","GFP response relative to DMSO [2, 9]",GFP response vs DMSO [3],"GFP response, % of DMSO [4]","GFP response, % of DMSO [5]","GFP response, % of DMSO [5, 6]","GFP response, % of DMSO [5, 7]"
CCCCNC(=O)c1ccc2c(SCC(=O)O)c3c(nc2c1)CCCC3,98.7% (inactive),96.7%,99%,101% (inactive),104%,97.5%,99.5% (inactive),98% (inactive),97.8% (inactive),98.3%,98%
COc1ccc(-c2nc3cc(C)ccn3c2NCC2CCCO2)cc1OC (stereo not drawn),94.8% (inactive),96.4%,93.4%,97% (inactive),94.2%,96.2%,99% (inactive),104% (inactive),100% (inactive),101%,99.3%
CC1(C)CC(=O)C2=C(C1)OC1=C(C(=O)CC(C)(C)C1)C2c1ccc(O)cc1O,104% (inactive),105%,99.8%,143% (inactive),139%,143%,97.8% (inactive),96.3% (inactive),95.2% (inactive),103%,89.1%
CCOC(=O)CCS(=O)(=O)c1nc(-c2ccccc2)cc(C(F)(F)F)n1,98.8% (inactive),102%,93.5%,164% (active),153%,170%,146% (inactive),127% (inactive),100% (inactive),106%,92.3%
c1cc2c(cc1C1CCCCC1)c1c3n2CCCNC3CCC1 (stereo not drawn),101% (inactive),99%,100%,101% (inactive),102%,102%,111% (inactive),105% (inactive),100% (inactive),96.5%,98.7%
O=C(O/N=C(\c1ccccc1)c1ccncc1)c1ccccc1Cl,77% (inactive),74.3%,79.7%,119% (inactive),118%,123%,91% (inactive),91.8% (inactive),68.1% (inactive),69.2%,69.2%
CCNC(=O)/C(C#N)=C/c1c(N2CCOCC2)nc2ccccn2c1=O,96.9% (inactive),99.3%,95.4%,102% (inactive),101%,104%,103% (inactive),102% (inactive),100% (inactive),101%,99.3%
CN1CCN(CC(=O)N2CCn3c4c(c5cc(C6CCCCC6)ccc53)CCCC42)CC1 (stereo not drawn),90.7% (inactive),86.4%,92.7%,116% (inactive),109%,119%,108% (inactive),95.8% (inactive),90.7% (inactive),89%,88.6%
CN(C)c1ccc(N=Cc2nc(-c3ccccc3)oc2OC(=O)c2ccccc2)cc1,98.6% (inactive),100%,98.5%,105% (inactive),103%,105%,115% (inactive),111% (inactive),107% (inactive),103%,107%
CCc1ccc2c(c1)/C(=C/C(=O)c1cccs1)C(=O)N2,94.9% (inactive),94.7%,87.7%,178% (active),156%,171%,100% (inactive),104% (inactive),91.3% (inactive),91.5%,84.8%
C/C(=N\NC(=O)c1ccc(Br)cc1)c1ccccc1,98% (inactive),97.9%,98%,97.9% (inactive),99.2%,98.3%,102% (inactive),94.3% (inactive),99.7% (inactive),99.1%,98.5%
COc1ccc(OC)c(NC(=O)c2cccc3c2C(=O)N(C2CCCCC2)C3)c1,97.8% (inactive),98.4%,98.4%,92.8% (inactive),92.8%,90.8%,98.3% (inactive),97.8% (inactive),101% (inactive),103%,98.5%
CCCc1ccc(C(=O)N2CCN(c3ccccc3OCC)CC2)cc1,99.1% (inactive),98.8%,99.2%,95.3% (inactive),93.6%,93.6%,97.5% (inactive),96.9% (inactive),96.4% (inactive),96.4%,94.5%
CCOc1ccc(/C=C/C(=O)c2c(O)cc(C)oc2=O)cc1,95.1% (inactive),96.1%,94.6%,120% (inactive),113%,126%,106% (inactive),107% (inactive),93.1% (inactive),94%,92.6%
Cc1ccc(S(=O)(=O)N2CCCC2C(=O)OCc2ccco2)cc1 (stereo not drawn),103% (inactive),103%,103%,89% (inactive),92.5%,92.1%,107% (inactive),97.6% (inactive),112% (inactive),111%,112%
CCOC(=O)N/C(N)=N/c1nc2ccccc2s1,85.9% (inactive),82.1%,86.6%,120% (inactive),113%,126%,102% (inactive),95% (inactive),92.6% (inactive),86.7%,93.4%
CCCc1[nH]nc2c1C1(C(=O)N(C(C)C)c3ccccc31)C(C#N)=C(N)O2 (stereo not drawn),98.2% (inactive),99.8%,98.2%,96.5% (inactive),104%,96.4%,106% (inactive),99.1% (inactive),98.6% (inactive),101%,99.3%

SMILES,GFP response vs DMSO [1],"GFP response vs DMSO [1, 6]","GFP response vs DMSO [1, 7]",GFP response relative to DMSO [2],"GFP response relative to DMSO [2, 8]","GFP response relative to DMSO [2, 9]",GFP response vs DMSO [3],"GFP response, % of DMSO [4]","GFP response, % of DMSO [5]","GFP response, % of DMSO [5, 6]","GFP response, % of DMSO [5, 7]"
COC(=O)c1cc(S(=O)(=O)Nc2nn(C)c3ccccc23)oc1C,97.2% (inactive),98.1%,97.1%,96.7% (inactive),97.6%,94%,100% (inactive),95% (inactive),99.7% (inactive),101%,99.7%
C=CCOc1cccc(C(=O)/C=C2/C(=O)Nc3ccccc32)c1,102% (inactive),97.9%,98.8%,114% (inactive),107%,117%,112% (inactive),105% (inactive),102% (inactive),103%,98.1%
CCCc1[nH]nc2c1C(c1cc(OC)ccc1F)C(C#N)=C(N)O2 (stereo not drawn),98% (inactive),99.3%,97.7%,101% (inactive),101%,100%,96.8% (inactive),101% (inactive),105% (inactive),103%,104%
Cc1ccc(-c2noc(CCC(=O)Nc3ccccc3C)n2)cc1,98% (inactive),97%,96.5%,111% (inactive),104%,112%,106% (inactive),100% (inactive),100% (inactive),101%,98.2%
Cc1c(O)ccc(/C=N/Nc2nc(-c3cccnc3)nc3ccccc23)c1O,97.4% (inactive),95.9%,98.5%,97.4% (inactive),92.5%,103%,102% (inactive),93.9% (inactive),99.1% (inactive),96.5%,98.7%
CCn1c(=O)c(C(=O)NCc2ccc(OC)cc2)c(O)c2ccccc21,98.5% (inactive),99.5%,98.4%,97.7% (inactive),102%,97.4%,106% (inactive),100% (inactive),101% (inactive),101%,100%
CCS(=O)(=O)N1N=C(c2ccc(NS(C)(=O)=O)cc2)CC1c1ccccc1 (stereo not drawn),99.8% (inactive),98.4%,99%,101% (inactive),104%,99.5%,108% (inactive),106% (inactive),101% (inactive),103%,103%
COCCCNC(=O)c1ccc2c3c(onc13)-c1ccccc1C2=O,96.3% (inactive),102%,92.9%,132% (inactive),126%,137%,102% (inactive),83.6% (inactive),96.5% (inactive),103%,90.2%
COc1ccc(N=Cc2cc(Cc3ccccc3Cl)cc([N+](=O)[O-])c2O)cc1OC,93.4% (inactive),93%,86.5%,142% (inactive),114%,147%,120% (inactive),96.7% (inactive),96.5% (inactive),86.7%,96.6%
CCOc1ccc(N2C(=O)CC(Sc3ncccn3)C2=O)cc1 (stereo not drawn),98.2% (inactive),98.4%,99.2%,97.9% (inactive),97.6%,98.3%,100% (inactive),101% (inactive),104% (inactive),105%,104%
CSC(SC)=C(C#N)C(=O)c1ccccc1,102% (inactive),98.6%,99.8%,128% (inactive),117%,129%,103% (inactive),96.3% (inactive),93% (inactive),92%,93.2%
O=C(NCc1ccccc1)c1nc(S(=O)(=O)Cc2ccccc2)ncc1Cl,101% (inactive),99.2%,98.5%,108% (inactive),108%,108%,100% (inactive),104% (inactive),96.5% (inactive),93.2%,98.7%
O=C(COC(=O)C1CCN(c2ccc(C(F)(F)F)cn2)CC1)Nc1cccc(F)c1,95% (inactive),94.6%,96.1%,102% (inactive),102%,100%,96.2% (inactive),97.2% (inactive),104% (inactive),108%,102%
COc1ccc(-c2nc(-c3ccccc3OC)no2)cc1OC,100% (inactive),98.8%,98.6%,102% (inactive),99.1%,104%,105% (inactive),91.8% (inactive),94.4% (inactive),95.6%,93.2%
COc1ccccc1C(=O)N1CCN(c2cccc(Cl)c2)CC1,97.2% (inactive),98.9%,95.8%,102% (inactive),102%,99.3%,100% (inactive),95.6% (inactive),96.9% (inactive),99.1%,95%
O=C(Oc1ccnc2cc(Cl)ccc12)N1CCCCCC1,99.3% (inactive),97.3%,95%,114% (inactive),111%,117%,437% (active),185% (active),92.6% (inactive),93.2%,89.1%
